# Experimental data from ChEMBL document CHEMBL4715798, “Structure-Based Optimization of Multifunctional Agonists for Opioid and Neuropeptide FF Receptors with Potent Nontolerance Forming Analgesic Activities” (J Med Chem, 2016).
# Calls of active or inactive are those of the source. No cut-off for these calls is given here. Non-standard residues stand in square brackets, D forms with d. Residues, ends and D or L forms follow the SMILES beside them.
# What was measured:
# Mu-type opioid receptor [1] = biological target: T1, Mu-type opioid receptor (Homo sapiens, UniProt P35372); assay: Agonist activity at mu opioid receptor (unknown origin) expressed in HEK293-A cells assessed as reduction in forskolin-induced cAMP accumulation incubated for 30 mins by competition PKA binding assay relative to Tyr-D-Ala-Gly-Phe-Gln-Pro-Gln-Arg-Phe-NH2; type: functional, cell-based; conditions: filed as agonist
# Outline: (§1)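 cAMP functional read-out in transfected cells. Log EC50 ± standard error was obtained by nonlinear regression of data from at least three independent experiments run in duplicate.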
# Mus musculus [2] = assay: Antinociceptive activity in mouse assessed as development of tolerance dosed repeated icv injections for 6 days by radiant heat tail-flick test; type: functional, organism-based; conditions: time 6.0 day
# Outline: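 Tail-flick test in mice. Peptide was given icv once daily for 6 days at a fixed dose. Antinociceptive responses to the same dose on day 1 and day 6 were compared to judge tolerance. Values are mean ± SEM.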
# Mus musculus [3] = assay: Antinociceptive activity in icv dosed mouse assessed as inhibition of phase II flinching behaviors by formalin-induced nociceptive behavioral test; type: functional
# Mus musculus [4] = assay: Antinociceptive activity in mouse dosed repeated icv injections for 6 days by radiant heat tail-flick test; type: functional; conditions: time 6 day
# Outline: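 Mice received the same icv dose once daily for 6 days in the radiant heat tail-flick test. Tolerance was judged by comparing the antinociceptive response on day 1 with day 6. Values are mean ± SEM.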
# [5] = biological target: Kappa-type opioid receptor (Homo sapiens, UniProt P41145); assay: Agonist activity at kappa opioid receptor (unknown origin) expressed in HEK293-A cells assessed as reduction in forskolin-induced cAMP accumulation incubated for 30 mins by competition PKA binding assay; type: functional, cell-based; outline: as §1
# Mus musculus [6] = organism: Mus musculus; assay: Antinociceptive activity in mouse; type: functional
# [7] = biological target: T2, Neuropeptide FF receptor 1 (Homo sapiens, UniProt Q9GZQ6); assay: Agonist activity at NPFFR1 (unknown origin) expressed in HEK293-A cells assessed as reduction in forskolin-induced cAMP accumulation incubated for 30 mins by competition PKA binding assay relative to Tyr-D-Ala-Gly-Phe-Gln-Pro-Gln-Arg-Phe-NH2; type: functional, cell-based; conditions: filed as agonist; outline: as §1
# [8] = biological target: T3, Delta-type opioid receptor (Homo sapiens, UniProt P41143); assay: Agonist activity at delta opioid receptor (unknown origin) expressed in HEK293-A cells assessed as reduction in forskolin-induced cAMP accumulation incubated for 30 mins by competition PKA binding assay relative to Tyr-D-Ala-Gly-Phe-Gln-Pro-Gln-Arg-Phe-NH2; type: functional, cell-based; conditions: filed as agonist; outline: as §1
# [9] = biological target: T4, Neuropeptide FF receptor 2 (Homo sapiens, UniProt Q9Y5X5); assay: Agonist activity at NPFFR2 (unknown origin) expressed in HEK293-A cells assessed as reduction in forskolin-induced cAMP accumulation incubated for 30 mins by competition PKA binding assay relative to Tyr-D-Ala-Gly-Phe-Gln-Pro-Gln-Arg-Phe-NH2; type: functional, cell-based; conditions: filed as agonist; outline: as §1
# Mu-type opioid receptor [10] = biological target: T1, Mu-type opioid receptor; assay: Agonist activity at mu opioid receptor (unknown origin) expressed in HEK293-A cells assessed as reduction in forskolin-induced cAMP accumulation incubated for 30 mins by competition PKA binding assay; type: functional, cell-based; conditions: read-out: EC50; outline: as §1
# [11] = biological target: T4, Neuropeptide FF receptor 2; assay: Agonist activity at NPFFR2 (unknown origin) expressed in HEK293-A cells assessed as reduction in forskolin-induced cAMP accumulation incubated for 30 mins by competition PKA binding assay; type: functional, cell-based; conditions: read-out: EC50; outline: as §1
# Mus musculus [12] = assay: Antinociceptive activity in icv dosed mouse assessed as inhibition of phase I flinching behaviors by formalin-induced nociceptive behavioral test; type: functional
# [13] = biological target: T2, Neuropeptide FF receptor 1; assay: Agonist activity at NPFFR1 (unknown origin) expressed in HEK293-A cells assessed as reduction in forskolin-induced cAMP accumulation incubated for 30 mins by competition PKA binding assay; type: functional, cell-based; outline: as §1
# [14] = biological target: T3, Delta-type opioid receptor; assay: Agonist activity at delta opioid receptor (unknown origin) expressed in HEK293-A cells assessed as reduction in forskolin-induced cAMP accumulation incubated for 30 mins by competition PKA binding assay; type: functional, cell-based; outline: as §1
# Mus musculus [15] = assay: Antinociceptive activity in mouse model of CFA-induced chronic inflammatory pain assessed as reduction in tactile hyperalgesia at 3 nmol, icv after 15 to 90 mins; type: functional, organism-based; conditions: time 15-90 min
# Mus musculus [16] = assay: Antinociceptive activity in mouse model of CFA-induced chronic inflammatory pain assessed as reduction in tactile hyperalgesia at 3 nmol, icv dosed once daily for 6 days; type: functional, organism-based; conditions: time 6.0 day
# [17] = biological target: T2, Neuropeptide FF receptor 1; assay: Agonist activity at NPFFR1 (unknown origin) expressed in HEK293-A cells assessed as reduction in forskolin-induced cAMP accumulation at 10 uM incubated for 30 mins by competition PKA binding assay relative to Tyr-D-Ala-Gly-Phe-Gln-Pro-Gln-Arg-Phe-NH2; type: functional, cell-based; outline: as §1
SMILES,Emax (Mu-type opioid receptor [1]),Activity (Mus musculus [2]),ED50 (Mus musculus [3]),ED50 (Mus musculus [4]),EC50 [5],ED50 (Mus musculus [6]),Emax [7],Emax [8],Emax [9],EC50 (Mu-type opioid receptor [10]),EC50 [11],ED50 (Mus musculus [12]),EC50 ([13]; read-out: EC50),EC50 [14],Activity (Mus musculus [15]),Activity (Mus musculus [16]),Emax [17],EC50 ([13]; read-out: pEC50 (converted))
C[C@@H](NC(=O)[C@@H](N)Cc1ccc(O)cc1)C(=O)NCC(=O)N[C@@H](Cc1ccccc1)C(=O)N[C@@H](CCC(N)=O)C(=O)N1CCC[C@H]1C(=O)N[C@@H](CCC(N)=O)C(=O)N[C@@H](CCCNC(=N)N)C(=O)N[C@@H](Cc1ccccc1)C(N)=O (H-Y[dA]GFQPQRF-NH2),92.4%,Active,1140 pmol,0.533 nmol,0.564 µM,0.39 nmol,59.9%,82.2%,58.4%,0.308 µM,0.185 µM,120 pmol,0.591 µM,0.587 µM,–,–,–,–
CN1CC[C@]23c4c5ccc(O)c4O[C@H]2[C@@H](O)C=C[C@H]3[C@H]1C5 [MORPHINE],–,–,–,–,–,1.02 nmol,–,–,–,–,–,–,–,–,Active,inactive,–,–
CSCC[C@H](NC(=O)[C@H](Cc1ccccc1)NC(=O)CNC(=O)[C@@H](C)NC(=O)[C@@H](N)Cc1ccc(O)cc1)C(=O)N1CCC[C@H]1C(=O)N[C@@H](CCC(N)=O)C(=O)N[C@@H](CCCNC(=N)N)C(=O)N[C@@H](Cc1ccccc1)C(N)=O (H-Y[dA]GFMPQRF-NH2),89.2%,Active,–,0.2967 nmol,0.24 µM,–,69.2%,81.2%,58.4%,0.127 µM,0.087 µM,–,0.301 µM,0.0388 µM,–,–,–,–
CSCC[C@@H](NC(=O)[C@H](Cc1ccccc1)NC(=O)CNC(=O)[C@@H](C)NC(=O)[C@@H](N)Cc1ccc(O)cc1)C(=O)N1CCC[C@H]1C(=O)N[C@@H](CCC(N)=O)C(=O)N[C@@H](CCCNC(=N)N)C(=O)N[C@@H](Cc1ccccc1)C(N)=O (H-Y[dA]GF[dM]PQRF-NH2),89.7%,Active,–,0.3986 nmol,2.46 µM,–,–,78.4%,70.2%,0.409 µM,0.318 µM,–,–,0.12 µM,–,–,26.6%,–
C[C@@H](NC(=O)[C@@H](N)Cc1ccc(O)cc1)C(=O)NCC(=O)N[C@@H](Cc1ccccc1)C(=O)NCC(=O)N1CCC[C@H]1C(=O)N[C@@H](CCC(N)=O)C(=O)N[C@@H](CCCNC(=N)N)C(=O)N[C@@H](Cc1ccccc1)C(N)=O (H-Y[dA]GFGPQRF-NH2),80.4%,Active,–,0.4172 nmol,1.63 µM,–,66.8%,75.7%,56.2%,0.0284 µM,0.185 µM,–,0.881 µM,0.898 µM,–,–,–,–
CC(C)C[C@H](NC(=O)[C@H](Cc1ccccc1)NC(=O)CNC(=O)[C@@H](C)NC(=O)[C@@H](N)Cc1ccc(O)cc1)C(=O)N1CCC[C@H]1C(=O)N[C@@H](CCC(N)=O)C(=O)N[C@@H](CCCNC(=N)N)C(=O)N[C@@H](Cc1ccccc1)C(N)=O (H-Y[dA]GFLPQRF-NH2),98.9%,Active,–,0.1865 nmol,0.12 µM,–,68.4%,79.1%,57.3%,0.25 µM,0.259 µM,–,0.0544 µM,0.0493 µM,–,–,–,0.0537 µM
